Series [1] relates to MDA-MB-468. Kind of series: Cytotoxicity against human MDA-MB-468 cells expressing Y1R assessed as reduction in cell viability treated for 8 hrs followed by culturing in proliferation medium for 72 hrs by resazurin assay. The class given is functional, cell-based. (Alamar Blue is a resazurin reagent that responds to reducing activity.)
In series [2] the test system is MDA-MB-468. The series is described as follows: Cytotoxicity against human MDA-MB-468 cells expressing Y1R assessed as reduction in cell viability at 10 uM treated for 8 hrs followed by culturing in proliferation medium for 72 hrs in presence of 10 equiv hY1R agonist, [F7,P34]-NPY by resazurin assay. The class given is functional, cell-based. The settings on record: time 80.0 hrs. In a few lines:
(§1)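 Breast cancer cells were exposed for 8 h at 37 °C in FCS-free medium to toxic agent together with 10 equiv of hY1R agonist [F7,P34]-NPY. Cells were then washed twice and grown 72 h in culture medium. Medium-treated cells with or without agonist were set at 100% and ethanol-treated cells at 0%. Triplicate, ≥2 independent experiments.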

Series [3] can be described thus: Cytotoxicity against human HEK293 cells assessed as cell viability at >= 1 uM treated for 8 hrs followed by culturing in proliferation medium for 72 hrs by resazurin assay. The settings on record: read-out: Activity. The class given is toxicity, cell-based. In a few lines: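 Seeding was 6000/well for MDA-MB-231, 10000 for T-47D, and 8000 for MDA-MB-468 and HEK293. After 24 h, cells got compound at 50 to 0.01 μM in FCS-free medium for 8 h at 37 °C, were washed twice, then kept 72 h in culture medium. Resazurin 10% (v/v) was added for 2 h at 37 °C and resorufin fluorescence read (ex 550/em 595 nm). Medium-only cells were set at 100% and 70% ethanol-treated cells at 0%.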

A further series has as its system T47D. The series is described as follows: Cytotoxicity against human T47D cells expressing Y1R assessed as reduction in cell viability at 5 uM treated for 8 hrs followed by culturing in proliferation medium for 72 hrs in presence of 10 equiv hY1R agonist, [F7,P34]-NPY by resazurin assay. The settings on record: time 80.0 hrs. The class given is functional, cell-based. In a few lines:
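Breast cancer cells were exposed for 8 h at 37 °C in FCS-free medium to toxic agent together with 10 equiv of hY1R agonist [F7,P34]-NPY. Cells were then washed twice and grown 72 h in culture medium. Viability was read by resazurin (10% v/v, 2 h, ex 550/em 595 nm). Medium-treated cells with or without agonist were set at 100% and ethanol-treated cells at 0%. Triplicate, ≥2 independent experiments.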

Series [4] relates to MDA-MB-231. Kind of series: Cytotoxicity against human MDA-MB-231 cells expressing Y1R assessed as reduction in cell viability at 25 uM treated for 8 hrs followed by culturing in proliferation medium for 72 hrs in presence of 10 equiv hY1R agonist, [F7,P34]-NPY by resazurin assay. The class given is functional, cell-based. The settings on record: time 80.0 hrs. The procedure, abridged:
as §1

For another series, the system named is T-47D (Homo sapiens). Kind of series: Cytotoxicity against human T47D cells expressing Y1R assessed as reduction in cell viability treated for 8 hrs followed by culturing in proliferation medium for 72 hrs by resazurin assay.
In a further series the test system is T47D (Homo sapiens). The description is as above.
Series [5] relates to MDA-MB-231. The series is described as follows: Cytotoxicity against human MDA-MB-231 cells expressing Y1R assessed as reduction in cell viability treated for 8 hrs followed by culturing in proliferation medium for 72 hrs by resazurin assay.

Structures are written as SMILES. Calls of active or inactive are those of the source. The calls are words filed in the database; no cut-off is given here.

The results in this text go back to ChEMBL document CHEMBL5257021 (J Med Chem, 2016).

As for `CN(Cc1cnc2nc(N)nc(N)c2n1)c1ccc(C(=O)N[C@@H](CCC(=O)O)C(=O)O)cc1` [METHOTREXATE], the IC50 with MDA-MB-468 [1] (read-out: IC50) was 200 nM; in the series on MDA-MB-468 [1] (read-out: pIC50 (converted)), 200 nM; with T-47D (Homo sapiens) it was 501 nM; with T47D (Homo sapiens) it was 500 nM; in the series on MDA-MB-231 [5] (read-out: IC50), 15000 nM; with MDA-MB-231 [5] (read-out: pIC50 (converted)) it was 15800 nM. In addition, the result in the series on MDA-MB-468 [2], in the series on T47D and in the series on MDA-MB-231 [4] was Active. Besides, in series [3], the viability at 80 h, 1 µM was 65%.
